These results are taken from ChEMBL document CHEMBL4725436, “Gibberellin JRA-003: A Selective Inhibitor of Nuclear Translocation of IKKα” (ACS Med Chem Lett, 2020).

The subject of one experiment is CA46. In words: Cytotoxicity against human CA46 cells assessed as reduction in cell viability measured after 24 hrs by CellTiter-Glo luminescent assay. The experiment is classed as functional, cell-based. The note with it: CA46, 24 h. Summed up: (§1)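 High-throughput viability screen of test agents across a panel of 22 cancerous and noncancerous human cell lines. Viability was read by CellTiter-Glo luminescence.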
For orientation: ATP-based viability assays read luminescence as a measure of living cells.

A short description of experiment [1]: Inhibition of IKKalpha/IKKbeta in human HEK293T cells transfected with firefly luciferase gene assessed as inhibition of TNF-alpha-stimulated NF-kappaB signalling preincubated for 1 hr followed by TNF alpha stimulation measured after 3 hrs by luciferase reporter gene assay. It is filed as cell-based. Particulars: HEK-293T. Summed up: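 Commercial NF-κB-driven luciferase reporter assay in HEK 293T cells stimulated with TNFα. EC50 was derived from the luminescence readout.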
For orientation: A reporter such as luciferase makes a cellular process visible.

For a further experiment, the system named is HEK-293T. The experiment can be described thus: Cytotoxicity against human HEK293T cells assessed as reduction in cell viability measured after 24 hrs by CellTiter-Glo luminescent assay. It is filed as cell-based. Summed up: as §1
Experiment [2] in a line: Cytotoxicity against human Hs578Bst cells assessed as reduction in cell viability measured after 24 hrs by CellTiter-Glo luminescent assay. It is filed as cell-based. The procedure, abridged:
as §1

A short description of experiment [3]: Cytotoxicity against human Hs888Lu cells assessed as reduction in cell viability measured after 24 hrs by CellTiter-Glo luminescent assay. The experiment is classed as cell-based. The procedure, abridged: as §1
The nature of experiment [4]: Cytotoxicity against human Hs895SK cells assessed as reduction in cell viability measured after 24 hrs by CellTiter-Glo luminescent assay. The experiment is classed as cell-based. Particulars: Hs 895.Sk. The procedure, abridged:
as §1

A short description of experiment [5]: Cytotoxicity against human Hs895T cells assessed as reduction in cell viability measured after 24 hrs by CellTiter-Glo luminescent assay. The experiment is classed as functional, cell-based. The procedure, abridged: as §1
The test system of the next experiment is Hs-578T. In words: Cytotoxicity against human Hs-578T cells assessed as reduction in cell viability measured after 24 hrs by CellTiter-Glo luminescent assay. It is filed as functional, cell-based. Summed up: as §1
The subject of another experiment is PSN1. In words: Cytotoxicity against human PSN1 cells assessed as reduction in cell viability measured after 24 hrs by CellTiter-Glo luminescent assay. The experiment is classed as functional, cell-based. Particulars: PSN1, 24 h. Summed up:
as §1

In a further experiment the test system is HCC1599. The experiment can be described thus: Cytotoxicity against human HCC1599 cells assessed as reduction in cell viability measured after 24 hrs by CellTiter-Glo luminescent assay. It is filed as functional, cell-based. Particulars: HCC1599, 24 h. Summed up:
as §1

The subject of another experiment is RCK8. In words: Cytotoxicity against human RC-K8 cells assessed as reduction in cell viability measured after 24 hrs by CellTiter-Glo luminescent assay. It is filed as functional, cell-based. The note with it: RCK8, 24 h. The procedure, abridged: as §1
The subject of the next experiment is SUD4. The experiment can be described thus: Cytotoxicity against human SU-DHL-4 cells assessed as reduction in cell viability measured after 24 hrs by CellTiter-Glo luminescent assay. Particulars: SU-DHL-4, 24 h. It is filed as functional, cell-based. The procedure, abridged:
as §1

The next experiment concerns NCI-H446. In words: Cytotoxicity against human NCI-H446 cells assessed as reduction in cell viability measured after 24 hrs by CellTiter-Glo luminescent assay. It is filed as functional, cell-based. The note with it: NCI-H446, 24 h. Summed up:
as §1

As to `C=C1C[C@]23C[C@@]1(O)CC[C@H]2c1cc(Br)c(O/C=C/C(=O)OC)c(C)c1[C@@H]3C(=O)OC`, the IC50 (in the experiment with CA46; with HEK-293T; in experiment [2]; in experiment [3]; in experiment [4]; in experiment [5]) was greater than 10 µM throughout. Moreover, the IC50 with Hs-578T, in the experiment on PSN1, in the experiment with HCC1599, with RCK8, with SUD4 and in the experiment on NCI-H446 was greater than 10 µM each time. The EC50 – broadly, the midpoint of the concentration-response curve – in [1] is greater than 100 µM.

With `C=C1C[C@]23C[C@@]1(O)CC[C@H]2c1cc2c(C(=O)OC)coc2c(C)c1[C@@H]3C(=O)OC`, the IC50 (with CA46; in the experiment on HEK-293T; in experiment [2]; in experiment [3]; in experiment [4]; in experiment [5]) was greater than 10 µM each time. Moreover, the IC50 in the experiment on Hs-578T, in the experiment with PSN1, with HCC1599, in the experiment with RCK8, with SUD4 and in the experiment on NCI-H446 was greater than 10 µM each time. In addition, the EC50 in [1] is greater than 100 µM.

Turning to `C=C1C[C@]23C[C@@]1(O)CC[C@H]2c1ccc(O/C=C/C(=O)OC)c(C)c1[C@@H]3C(=O)OC`, the IC50 (with CA46; in the experiment on HEK-293T; in experiment [2]; in experiment [3]; in [4]; in experiment [5]) was greater than 10 µM each time. The IC50 in the experiment with Hs-578T, in the experiment on PSN1, in the experiment with HCC1599, with RCK8, with SUD4 and in the experiment with NCI-H446 was greater than 10 µM each time. Further, the EC50 in experiment [1] was greater than 100 µM.

As for `C=C1[C@@H](O)[C@]23C[C@@]1(O)CC[C@H]2c1ccc(O)c(C)c1[C@@H]3C(=O)OC`, the IC50 (with CA46; in the experiment with HEK-293T; in experiment [2]; in [3]; in experiment [4]; in experiment [5]) was greater than 10 µM throughout. Besides, the IC50 in the experiment with Hs-578T, in the experiment on PSN1, in the experiment on HCC1599, in the experiment on RCK8, in the experiment on SUD4 and in the experiment on NCI-H446 was greater than 10 µM throughout. For the same compound, the 50% effective concentration (EC50) in experiment [1] was greater than 100 µM.

Regarding `COC(=O)[C@H]1c2c(cc3ccoc3c2C)[C@@H]2CC[C@@]3(C)C[C@]21CC3=O`, the IC50 (in the experiment on CA46; with HEK-293T; in experiment [2]; in experiment [3]; in experiment [4]; in experiment [5]) was greater than 10 µM throughout. In addition, the IC50 in the experiment on Hs-578T, in the experiment with PSN1, in the experiment with HCC1599, in the experiment with RCK8, with SUD4 and in the experiment on NCI-H446 was greater than 10 µM each time. Also, in [1], the EC50 is greater than 100 µM.

For the compound `Cc1cccc2c1[C@H](C(=O)O)[C@@]13CC(=O)[C@@](C)(CC[C@H]21)C3`, the IC50 (in the experiment on CA46; with HEK-293T; in experiment [2]; in experiment [3]; in experiment [4]; in experiment [5]) was greater than 10 µM throughout. For the same compound, the IC50 with Hs-578T, in the experiment on PSN1, in the experiment with HCC1599, with RCK8, in the experiment with SUD4 and in the experiment with NCI-H446 was greater than 10 µM in each case. For the same compound, in experiment [1], the EC50 is greater than 100 µM.

`C=C1[C@@H]2OC(=O)[C@H]3[C@@H]4[C@@]5(C)C(=O)C=C[C@@]4(OC5=O)[C@@H]4CC[C@]1(O)C[C@]234`: the EC50 in the experiment with CA46 worked out at 3.7 µM; in [1], 57 µM; in the experiment on HCC1599 it was 5.5 µM; in the experiment on RCK8, 4.3 µM; with SUD4, 3 µM; in the experiment with NCI-H446 it was 5.9 µM. In addition, the half-maximal inhibitory concentration (IC50) (in the experiment on HEK-293T; in [2]; in experiment [3]; in [4]; in experiment [5]; in the experiment with Hs-578T) was greater than 10 µM throughout. Moreover, in the experiment with PSN1, the IC50 – broadly, the concentration that gives 50% inhibition – was greater than 10 µM.

For `C=C1C[C@]23C[C@@]1(O)CC[C@H]2c1cc2c(C(=O)O)coc2c(C)c1[C@@H]3C(=O)O`, the IC50 (in the experiment on CA46; in the experiment on HEK-293T; in experiment [2]; in experiment [3]; in experiment [4]; in [5]) was greater than 10 µM throughout. Moreover, the IC50 in the experiment on Hs-578T, with PSN1, in the experiment on HCC1599, in the experiment with RCK8, in the experiment on SUD4 and in the experiment with NCI-H446 was greater than 10 µM in each case. The 50% effective concentration (EC50) in experiment [1] is greater than 100 µM.

On to `COC(=O)[C@H]1c2c(C)cccc2[C@@H]2CC[C@@]3(C)C[C@]21CC3=O`, for which the IC50 (in the experiment on CA46; in the experiment on HEK-293T; in [2]; in experiment [3]; in experiment [4]; in experiment [5]) was greater than 10 µM in each case. In addition, the IC50 with Hs-578T, in the experiment on PSN1, in the experiment on HCC1599, with RCK8, in the experiment with SUD4 and with NCI-H446 was greater than 10 µM each time. Further, the EC50 in experiment [1] was greater than 100 µM.

For `C=C1C[C@]23C[C@@]1(O)CC[C@@H]2c1cccc(C)c1[C@@H]3C(=O)OC`, the IC50 (in the experiment with CA46; with HEK-293T; in [2]; in experiment [3]; in experiment [4]; in experiment [5]) was greater than 10 µM each time. Besides, the IC50 in the experiment with Hs-578T, in the experiment on PSN1, in the experiment on HCC1599, in the experiment with RCK8, in the experiment with SUD4 and in the experiment on NCI-H446 was greater than 10 µM in each case. In addition, the concentration for a half-maximal effect (EC50) in experiment [1] was greater than 100 µM.

With `C=C1C(=O)[C@@]2(C)CC[C@H]3c4cccc(C)c4[C@H](C(=O)OC)[C@@]13C2`, the EC50 stood at 2.5 µM with CA46; 22 µM in [1]; 2.9 µM in the experiment with HEK-293T; 10 µM in [2]; 5.2 µM with Hs-578T; 1.4 µM with HCC1599. The EC50 in the experiment on RCK8 is 0.97 µM; in the experiment with SUD4 it was 0.62 µM; with NCI-H446, 2.1 µM. The IC50 (in experiment [3]; in [4]; in [5]; in the experiment with PSN1) was greater than 10 µM throughout.

Regarding `C=C1C(=O)[C@@]2(C)CC[C@@H]3c4cccc(C)c4[C@H](C(=O)OC)[C@@]13C2`, the EC50 worked out at 0.46 µM in the experiment on CA46; 55 µM in experiment [1]; 9.5 µM in experiment [4]; 4.8 µM in the experiment on Hs-578T; 1.1 µM with HCC1599; 1.9 µM in the experiment with RCK8. In addition, the EC50 was found to be 0.69 µM in the experiment with SUD4 and 2.9 µM in the experiment with NCI-H446. Further, the IC50 (with HEK-293T; in experiment [2]; in experiment [3]; in experiment [5]; in the experiment with PSN1) was greater than 10 µM throughout.

Consider `COC(=O)[C@H]1c2c(C)cccc2[C@H]2CC[C@@]3(C)C[C@]21CC3=O`, for which the IC50 (in the experiment on CA46; in the experiment with HEK-293T; in [2]; in experiment [3]; in experiment [4]; in experiment [5]) was greater than 10 µM each time. The IC50 with Hs-578T, with PSN1, in the experiment with HCC1599, in the experiment with RCK8, in the experiment on SUD4 and in the experiment with NCI-H446 was greater than 10 µM each time. Besides, the EC50 in experiment [1] is greater than 100 µM.

As for `COC(=O)[C@H]1c2c(ccc(O)c2C)[C@@H]2CC[C@@]3(C)C[C@]21CC3=O`, the IC50 (in the experiment with CA46; in the experiment on HEK-293T; in experiment [2]; in experiment [3]; in experiment [4]; in experiment [5]) was greater than 10 µM in each case. Also, the IC50 in the experiment on Hs-578T, in the experiment on PSN1, in the experiment with HCC1599, with RCK8, in the experiment with SUD4 and with NCI-H446 was greater than 10 µM throughout. Further, the EC50 in experiment [1] is greater than 100 µM.
